In brackets after ≈: the same amount, converted by molar mass.
Legend:
Format in all cases: functional
Rattus norvegicus [1] = assay: Analgesic activity against Wistar albino rat at 200 mg/kg, ip measured immediately after 120 mins post compound treatment by tail flick method (reference value: 2.22 +/- 0.07 %); details: 2 h, route intraperitoneal, read-out: INH
Rattus norvegicus [2] = assay: Analgesic activity against Wistar albino rat at 200 mg/kg, ip measured immediately after 60 mins post compound treatment by tail flick method (reference value: 4.18 +/- 0.13 %); details: 1 h, route intraperitoneal, read-out: INH
Rattus norvegicus [3] = assay: Analgesic activity against Wistar albino rat at 200 mg/kg, ip measured immediately after 30 mins post compound treatment by tail flick method (reference value: 4.20 +/- 0.12 %); details: 0.5 h, route intraperitoneal
Rattus norvegicus [4] = assay: Analgesic activity against Wistar albino rat at 200 mg/kg, ip measured immediately after compound administration by tail flick method (reference value: 1.9 +/- 0.12 %); details: route intraperitoneal, read-out: INH
Candida albicans = assay: Antimicrobial activity against Candida albicans after 16 hrs by serial dilution method
In short: (§1)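 Tube broth serial dilution in trypticase soya broth, from 1 mg/mL DMF stocks. Cultures were grown 6 h at 37 °C, adjusted to a McFarland standard, then diluted to a 10^5 cfu/mL inoculum. Tubes were incubated 16 h at 37 °C, alongside inoculum and broth controls and ceftriaxone or fluconazole reference. MIC was read as the tubes showing no visible growth.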

Pseudomonas aeruginosa = assay: Antimicrobial activity against Pseudomonas aeruginosa after 16 hrs by serial dilution method; in short: as §1
Escherichia coli = assay: Antimicrobial activity against Escherichia coli after 16 hrs by serial dilution method; in short: as §1
Bacillus subtilis = assay: Antimicrobial activity against Bacillus subtilis after 16 hrs by serial dilution method; in short: as §1
Staphylococcus aureus = assay: Antimicrobial activity against Staphylococcus aureus after 16 hrs by serial dilution method; in short: as §1
Rattus norvegicus [5] = assay: Analgesic activity against Wistar albino rat at 2 mg/kg, ip measured immediately after 120 mins post compound treatment by tail flick method (reference value: 2.22 +/- 0.07 %); details: 2 h, route intraperitoneal
Rattus norvegicus [6] = assay: Analgesic activity against Wistar albino rat at 2 mg/kg, ip measured immediately after 60 mins post compound treatment by tail flick method (reference value: 4.18 +/- 0.13 %); details: 1 h, route intraperitoneal
Rattus norvegicus [7] = assay: Analgesic activity against Wistar albino rat at 2 mg/kg, ip measured immediately after 30 mins post compound treatment by tail flick method (reference value: 4.20 +/- 0.12 %); details: 0.5 h, route intraperitoneal
Rattus norvegicus [8] = assay: Analgesic activity against Wistar albino rat at 2 mg/kg, ip measured immediately after compound administration by tail flick method (reference value: 1.9 +/- 0.12 %); details: route intraperitoneal

Row | Compound | tail flick reaction time at 200 mg/kg (Rattus norvegicus [1]) [%] | tail-flick reaction time at 200 mg/kg (Rattus norvegicus [2]) [%] | inhibition in vivo at 200 mg/kg (Rattus norvegicus [3]) [%] | tail-flick reaction time at 200 mg/kg (Rattus norvegicus [4]) [%] | MIC (Candida albicans) [µg/mL] | MIC (Pseudomonas aeruginosa) [µg/mL] | MIC (Escherichia coli) [µg/mL] | MIC (Bacillus subtilis) [µg/mL] | MIC (Staphylococcus aureus) [µg/mL] | inhibition in vivo at 2 mg/kg (Rattus norvegicus [5]) [%] | inhibition in vivo at 2 mg/kg (Rattus norvegicus [6]) [%] | inhibition in vivo at 2 mg/kg (Rattus norvegicus [7]) [%] | inhibition in vivo at 2 mg/kg (Rattus norvegicus [8]) [%]
1 | Cc1ccc(-c2nnc(S)n2/N=C/c2c[nH]nc2-c2ccc(Cl)cc2Cl)cn1 | 2.98 | 4.15 | 3.5 | 2.93 | 6.25 (≈ 14.5 µM) | 1.61 (≈ 3.75 µM) | 3.12 (≈ 7.26 µM) | 1.61 (≈ 3.75 µM) | 3.12 (≈ 7.26 µM) |  |  |  | 
2 | O=C(CSc1nc2ccccc2o1)N/N=C/c1c[nH]nc1-c1ccc(Cl)cc1Cl | 3.62 | 3.45 | 3.38 | 2.27 | 12.5 (≈ 28 µM) | 6.25 (≈ 14 µM) | 3.12 (≈ 7 µM) | 6.25 (≈ 14 µM) | 12.5 (≈ 28 µM) |  |  |  | 
3 | CSc1ccc(-c2n[nH]cc2/C=N/NC(=O)CSc2nc3ccccc3o2)cc1 | 3.83 | 3.53 | 3.15 | 3.05 | 12.5 (≈ 29.5 µM) | 6.25 (≈ 14.8 µM) | 6.25 (≈ 14.8 µM) | 12.5 (≈ 29.5 µM) | 6.25 (≈ 14.8 µM) |  |  |  | 
4 | O=C(CSc1nc2ccccc2o1)N/N=C/c1c[nH]nc1-c1cc(Cl)sc1Cl | 3.06 | 2.93 | 2.82 | 2.55 | 25 (≈ 55.3 µM) | 6.25 (≈ 13.8 µM) | 3.12 (≈ 6.91 µM) | 3.12 (≈ 6.91 µM) | 6.25 (≈ 13.8 µM) |  |  |  | 
5 | O=C(CSc1nc2ccccc2o1)N/N=C/c1c[nH]nc1-c1ccc(-c2ccccc2)cc1 | 3.63 | 3.43 | 3.27 | 3.13 | 25 (≈ 55.1 µM) | 12.5 (≈ 27.6 µM) | 25 (≈ 55.1 µM) | 12.5 (≈ 27.6 µM) | 12.5 (≈ 27.6 µM) |  |  |  | 
6 | Clc1ccc(-c2n[nH]cc2/C=N/Nc2nc3cc(Cl)cc(Cl)c3o2)c(Cl)c1 | 3.2 | 3.05 | 2.92 | 2.75 | 12.5 (≈ 28.3 µM) | 3.12 (≈ 7.08 µM) | 12.5 (≈ 28.3 µM) | 6.25 (≈ 14.2 µM) | 12.5 (≈ 28.3 µM) |  |  |  | 
7 | CSc1ccc(-c2n[nH]cc2/C=N/Nc2nc3cc(Cl)cc(Cl)c3o2)cc1 | 3.63 | 3.57 | 3.42 | 3.25 | 25 (≈ 59.8 µM) | 12.5 (≈ 29.9 µM) | 12.5 (≈ 29.9 µM) | 12.5 (≈ 29.9 µM) | 6.25 (≈ 14.9 µM) |  |  |  | 
8 | Clc1cc(Cl)c2oc(N/N=C/c3c[nH]nc3-c3cc(Cl)sc3Cl)nc2c1 | 3.1 | 3.07 | 3.03 | 2.98 | 12.5 (≈ 28 µM) | 3.12 (≈ 6.99 µM) | 3.12 (≈ 6.99 µM) | 6.25 (≈ 14 µM) | 3.12 (≈ 6.99 µM) |  |  |  | 
9 | Clc1cc(Cl)c2oc(N/N=C/c3c[nH]nc3-c3ccc(-c4ccccc4)cc3)nc2c1 | 2.95 | 2.77 | 2.65 | 2.43 | 25 (≈ 55.8 µM) | 12.5 (≈ 27.9 µM) | 12.5 (≈ 27.9 µM) | 25 (≈ 55.8 µM) | 12.5 (≈ 27.9 µM) |  |  |  | 
10 | CSc1ccc(-c2n[nH]cc2/C=N/n2c(S)nnc2-c2ccncc2)cc1 | 2.9 | 2.83 | 2.77 | 2.62 | 12.5 (≈ 31.8 µM) | 6.25 (≈ 15.9 µM) | 3.12 (≈ 7.94 µM) | 3.12 (≈ 7.94 µM) | 3.12 (≈ 7.94 µM) |  |  |  | 
11 | Sc1nnc(COc2cccc3ccccc23)n1/N=C/c1c[nH]nc1-c1ccc(Cl)cc1Cl | 3.08 | 2.25 | 2.93 | 2.85 | 12.5 (≈ 25.2 µM) | 1.61 (≈ 3.26 µM) | 3.12 (≈ 6.31 µM) | 3.12 (≈ 6.31 µM) | 6.25 (≈ 12.6 µM) |  |  |  | 
12 | Sc1nnc(COc2cccc3ccccc23)n1/N=C/c1c[nH]nc1-c1cc(Cl)sc1Cl | 2.2 | 2.28 | 2.52 | 2.67 | 6.25 (≈ 12.5 µM) | 1.61 (≈ 3.22 µM) | 3.12 (≈ 6.23 µM) | 1.61 (≈ 3.22 µM) | 1.61 (≈ 3.22 µM) |  |  |  | 
13 | CC(C)=CCN1CC[C@]2(C)c3cc(O)ccc3C[C@H]1[C@H]2C [(+)-PENTAZOCINE] |  |  |  |  |  |  |  |  |  | 2.22 | 2.18 | 2.17 | 1.9
14 | CO/N=C(\C(=O)N[C@@H]1C(=O)N2C(C(=O)O)=C(CSc3nc(=O)c(O)nn3C)CS[C@H]12)c1csc(N)n1 [CEFTRIAXONE] |  |  |  |  |  | 1.61 (≈ 2.91 µM) | 1.61 (≈ 2.91 µM) | 1.61 (≈ 2.91 µM) | 3.12 (≈ 5.63 µM) |  |  |  | 
15 | OC(Cn1cncn1)(Cn1cncn1)c1ccc(F)cc1F [FLUCONAZOLE] |  |  |  |  | 6.25 (≈ 20.4 µM) |  |  |  |  |  |  |  | 

— ChEMBL document CHEMBL2331504, “New pyrazole derivatives containing 1,2,4-triazoles and benzoxazoles as potent antimicrobial and analgesic agents” (2013)
